Data published in ChEMBL document CHEMBL4665666, “Discovery and characterization of trypanocidal cysteine protease inhibitors from the 'malaria box'” (Eur J Med Chem, 2019).

Experiments:
[1] = target: Cruzipain (Trypanosoma cruzi) (UniProt P25779); assay: Inhibition of recombinant Trypanosoma cruzi cruzain at 5 uM using Z-FR-AMC as substrate and measured at 12 sec interval for 5 mins without preincubation by fluorimetric analysis relative to control
Summary of the method: (§1)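 Recombinant rhodesain or cruzain (1 nM) in 0.1 M sodium acetate pH 5.5, 0.01% Triton X-100, 1 mM β-mercaptoethanol. Compound at a single concentration, either without or after 10 min enzyme pre-incubation. Inhibition is relative to DMSO, with E-64 as positive control. Done in duplicate (primary screen) or triplicate.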

[2] = target: Cruzipain (Trypanosoma cruzi) (UniProt P25779); assay: Inhibition of recombinant Trypanosoma cruzi cruzain at 5 uM using Z-FR-AMC as substrate preincubated for 10 mins followed by substrate addition and measured at 12 sec interval for 5 mins by fluorimetric analysis relative to control; conditions: time 15.0 min; summary of the method: as §1
[3] = target: Rhodesain (Trypanosoma brucei rhodesiense) (UniProt Q95PM0); assay: Inhibition of recombinant Trypanosoma brucei rhodesain expressed in Pichia pastoris at 5 uM using Z-FR-AMC as substrate and measured at 12 sec interval for 5 mins without preincubation by fluorimetric analysis relative to control; summary of the method: as §1
[4] = target: Rhodesain (Trypanosoma brucei rhodesiense) (UniProt Q95PM0); assay: Inhibition of recombinant Trypanosoma brucei rhodesain expressed in Pichia pastoris at 5 uM using Z-FR-AMC as substrate preincubated for 10 mins followed by substrate addition and measured at 12 sec interval for 5 mins by fluorimetric analysis relative to control; conditions: time 15.0 min; summary of the method: as §1
[5] = target: Cruzipain (Trypanosoma cruzi) (UniProt P25779); assay: Inhibition of recombinant Trypanosoma cruzi cruzain at 2.5 uM using Z-FR-AMC as substrate and measured at 12 sec interval for 5 mins without preincubation by fluorimetric analysis relative to control
Summary of the method: as §1, with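 “pre-incubation. Z-FR-AMC 2.5 µM, read at 340/440 nm every 12 s for 5 min.” for “pre-incubation.”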

[6] = target: Cruzipain (Trypanosoma cruzi) (UniProt P25779); assay: Inhibition of recombinant Trypanosoma cruzi cruzain at 2.5 uM using Z-FR-AMC as substrate preincubated for 10 mins followed by substrate addition and measured at 12 sec interval for 5 mins by fluorimetric analysis relative to control; conditions: time 15.0 min
Summary of the method: as §1, with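 “pre-incubation. Z-FR-AMC 2.5 µM, read at 340/440 nm every 12 s for 5 min.” for “pre-incubation.”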

[7] = target: Rhodesain (Trypanosoma brucei rhodesiense) (UniProt Q95PM0); assay: Inhibition of recombinant Trypanosoma brucei rhodesain expressed in Pichia pastoris at 2.5 uM using Z-FR-AMC as substrate and measured at 12 sec interval for 5 mins without preincubation by fluorimetric analysis relative to control
Summary of the method: (§2)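 Run with no pre-incubation or with 10 min enzyme-compound pre-incubation. Fluorescence read at 340/440 nm. Concentration was set by solubility under assay conditions. Inhibition is against DMSO, with E-64 as positive control; triplicate.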

[8] = target: Rhodesain (Trypanosoma brucei rhodesiense) (UniProt Q95PM0); assay: Inhibition of recombinant Trypanosoma brucei rhodesain expressed in Pichia pastoris at 2.5 uM using Z-FR-AMC as substrate preincubated for 10 mins followed by substrate addition and measured at 12 sec interval for 5 mins by fluorimetric analysis relative to control; conditions: time 15.0 min; summary of the method: as §2
Trypanosoma cruzi = assay: Trypanocidal activity against Trypanosoma cruzi Tulahuen C4 assessed as reduction in parasite viability; assay type: functional, organism-based
[9] = system: Trypanosoma brucei brucei; assay: Trypanocidal activity against Trypanosoma brucei brucei Squib 427 assessed as reduction in parasite viability; assay type: functional, organism-based
[10] = system: Trypanosoma brucei rhodesiense; assay: Trypanocidal activity against Trypanosoma brucei rhodesiense STI B900 assessed as reduction in parasite viability; assay type: functional, organism-based
[11] = target: Cruzipain (Trypanosoma cruzi) (UniProt P25779); assay: Inhibition of recombinant Trypanosoma cruzi cruzain at 10 uM using Z-FR-AMC as substrate and measured at 12 sec interval for 5 mins without preincubation by fluorimetric analysis relative to control
Summary of the method: as §1, with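 “pre-incubation. Z-FR-AMC 2.5 µM, read at 340/440 nm every 12 s for 5 min.” for “pre-incubation.”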

[12] = target: Cruzipain (Trypanosoma cruzi) (UniProt P25779); assay: Inhibition of recombinant Trypanosoma cruzi cruzain at 10 uM using Z-FR-AMC as substrate preincubated for 10 mins followed by substrate addition and measured at 12 sec interval for 5 mins by fluorimetric analysis relative to control; conditions: time 15.0 min
Summary of the method: as §1, with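 “pre-incubation. Z-FR-AMC 2.5 µM, read at 340/440 nm every 12 s for 5 min.” for “pre-incubation.”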

[13] = target: Rhodesain (Trypanosoma brucei rhodesiense) (UniProt Q95PM0); assay: Inhibition of recombinant Trypanosoma brucei rhodesain expressed in Pichia pastoris at 10 uM using Z-FR-AMC as substrate and measured at 12 sec interval for 5 mins without preincubation by fluorimetric analysis relative to control
Summary of the method: as §1, with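 “pre-incubation. Z-FR-AMC 2.5 µM, read at 340/440 nm every 12 s for 5 min.” for “pre-incubation.”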

[14] = target: Rhodesain (Trypanosoma brucei rhodesiense) (UniProt Q95PM0); assay: Inhibition of recombinant Trypanosoma brucei rhodesain expressed in Pichia pastoris at 10 uM using Z-FR-AMC as substrate preincubated for 10 mins followed by substrate addition and measured at 12 sec interval for 5 mins by fluorimetric analysis relative to control; conditions: time 15.0 min
Summary of the method: as §1, with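 “pre-incubation. Z-FR-AMC 2.5 µM, read at 340/440 nm every 12 s for 5 min.” for “pre-incubation.”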

Cruzipain = Cruzipain (Trypanosoma cruzi, UniProt P25779); assay: Inhibition of recombinant Trypanosoma cruzi cruzain using Z-FR-AMC as substrate and measured at 12 sec interval for 5 mins without preincubation by fluorimetric analysis
Summary of the method: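 Cruzain (recombinant, 1 nM) in 0.1 M sodium acetate pH 5.5 with 0.01% Triton X-100 and 1 mM β-mercaptoethanol; Z-FR-AMC 2.5 µM, read at 340/440 nm every 12 s for 5 min, with or without 10 min enzyme–compound pre-incubation. […] For mechanism and Ki, 0.3–20.0 µM substrate and five inhibitor levels were used, with Lineweaver-Burk plots.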

[15] = target: Cruzipain (Trypanosoma cruzi) (UniProt P25779); assay: Inhibition of recombinant Trypanosoma cruzi cruzain at 10 uM preincubated for 10 mins in presence of 0.1% Triton X-100 relative to control
Summary of the method: (§3)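 To test detergent sensitivity, cruzain was pre-incubated 10 min at room temperature with compound with no Triton X-100, 0.01% or 0.1% Triton X-100. Cleavage of Z-FR-AMC was then followed at pH 5.5 in acetate buffer. Percent inhibition was compared across detergent levels.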

[16] = target: Cruzipain (Trypanosoma cruzi) (UniProt P25779); assay: Inhibition of recombinant Trypanosoma cruzi cruzain at 10 uM preincubated for 10 mins in presence of 0.01% Triton X-100 relative to control; summary of the method: as §3
[17] = target: Cruzipain (Trypanosoma cruzi) (UniProt P25779); assay: Inhibition of recombinant Trypanosoma cruzi cruzain at 10 uM preincubated for 10 mins in absence of Triton X-100 relative to control; summary of the method: as §3
[18] = target: Cruzipain (Trypanosoma cruzi) (UniProt P25779); assay: Inhibition of recombinant Trypanosoma cruzi cruzain at 10 uM preincubated with BSA for 5 mins followed by incubation with enzyme for 5 mins followed by substrate addition relative to control; conditions: time 10.0 min
Summary of the method: (§4)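 For BSA sensitivity, compound was held 5 min with BSA (2 mg/mL in 0.001% Triton X-100), then 5 min with 1 nM cruzain, before substrate was added and activity monitored. Parallel runs omitted BSA under otherwise identical conditions.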

[19] = target: Cruzipain (Trypanosoma cruzi) (UniProt P25779); assay: Inhibition of recombinant Trypanosoma cruzi cruzain at 10 uM preincubated with enzyme for 5 mins followed by substrate addition in absence of BSA relative to control; summary of the method: as §4

Cruzipain (Trypanosoma cruzi), sequence (P25779 123-467 limits assumed): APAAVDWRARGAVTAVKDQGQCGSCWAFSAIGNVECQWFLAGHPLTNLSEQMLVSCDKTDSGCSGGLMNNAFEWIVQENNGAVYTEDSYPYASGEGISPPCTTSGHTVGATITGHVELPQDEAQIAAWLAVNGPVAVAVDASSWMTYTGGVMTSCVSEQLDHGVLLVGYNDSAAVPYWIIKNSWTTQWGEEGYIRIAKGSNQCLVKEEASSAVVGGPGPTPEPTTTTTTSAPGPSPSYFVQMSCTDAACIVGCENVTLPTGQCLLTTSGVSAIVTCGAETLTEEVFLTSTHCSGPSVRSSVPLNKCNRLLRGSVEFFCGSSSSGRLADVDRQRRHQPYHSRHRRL
Rhodesain (Trypanosoma brucei rhodesiense), sequence (Q95PM0 1-450): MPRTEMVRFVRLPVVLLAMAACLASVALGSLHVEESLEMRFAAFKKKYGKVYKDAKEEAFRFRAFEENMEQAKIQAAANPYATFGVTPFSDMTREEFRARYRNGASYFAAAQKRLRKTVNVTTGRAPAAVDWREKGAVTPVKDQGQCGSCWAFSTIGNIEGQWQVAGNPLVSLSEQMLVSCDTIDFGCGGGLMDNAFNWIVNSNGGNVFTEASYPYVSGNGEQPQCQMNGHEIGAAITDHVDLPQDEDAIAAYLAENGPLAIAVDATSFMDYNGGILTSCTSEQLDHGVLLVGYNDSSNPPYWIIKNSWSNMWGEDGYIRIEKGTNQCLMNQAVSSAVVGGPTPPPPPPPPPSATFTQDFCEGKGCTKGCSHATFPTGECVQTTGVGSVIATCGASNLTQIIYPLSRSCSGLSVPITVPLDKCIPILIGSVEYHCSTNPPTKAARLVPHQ
Cruzipain, sequence (P25779 whole entry): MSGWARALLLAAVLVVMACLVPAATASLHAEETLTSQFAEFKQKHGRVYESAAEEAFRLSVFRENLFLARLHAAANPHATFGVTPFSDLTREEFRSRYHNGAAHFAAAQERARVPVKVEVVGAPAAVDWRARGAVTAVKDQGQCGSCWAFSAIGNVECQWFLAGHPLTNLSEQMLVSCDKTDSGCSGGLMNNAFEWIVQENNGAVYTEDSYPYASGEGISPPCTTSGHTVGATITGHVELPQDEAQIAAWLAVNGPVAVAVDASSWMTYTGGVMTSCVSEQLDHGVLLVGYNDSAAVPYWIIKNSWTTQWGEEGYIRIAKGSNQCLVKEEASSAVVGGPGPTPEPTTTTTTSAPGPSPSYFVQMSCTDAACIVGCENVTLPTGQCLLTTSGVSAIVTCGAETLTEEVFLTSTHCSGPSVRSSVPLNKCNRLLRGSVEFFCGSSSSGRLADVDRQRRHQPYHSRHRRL

| SMILES | inhibition [1] [%] | inhibition [2] [%] | inhibition [3] [%] | inhibition [4] [%] | IC50 (Trypanosoma cruzi) [µM] | IC50 [9] [µM] | IC50 [10] [µM] | also measured |
| --- | --- | --- | --- | --- | --- | --- | --- | --- |
| Cc1ccc(C(=O)c2oc3ccc4c(C)cc(=O)oc4c3c2C)cc1 | 53.6 | 69 | 60.4 | 77.1 | 32 | 32 | 32 | inhibition [5]: 3%; inhibition [6]: 11%; inhibition [7]: 8%; inhibition [8]: 12% |
| CCOc1cccc(C(=O)Nc2ccc(-c3nc4ccccc4[nH]3)cc2)c1 | 88.1 | 72.7 | 53.7 | 75.6 | 32 | 32 | 32 | inhibition [11]: 89%; inhibition [12]: 100%; inhibition [13]: 46%; inhibition [14]: 100%; IC50 (Cruzipain): 2.6 µM; inhibition [15]: 34.6%; inhibition [16]: 100%; inhibition [17]: 100%; inhibition [18]: 16%; inhibition [19]: 97.9% |
